Measurements from different studies.
Lines come from different studies, so protocols differ.
Effect on: cell growth or viability

Structure (SMILES)	cell line	method	concentration	time	notes	endpoint	result
Cc1cc(O)cc2c(C3CCN(CC4CCN(C(=O)/C=C/c5ccc(Cl)c(Cl)c5)CC4)CC3)c[nH]c12	HEK293					IC50	> 10 µM
Cc1cccc(-c2cccc(C)n2)n1.Cc1cccc(-c2cccc(C)n2)n1.F[P-](F)(F)(F)(F)F.F[P-](F)(F)(F)(F)F.[Ru+2].c1ccc2cc(-c3nc4c5cccnc5c5ncccc5c4[nH]3)ccc2c1	SK-MEL-28	resazurin			dark	EC50	31.8 µM
N.N.[Cl][Pt][Cl]	HEK293	MTT		72 h		IC50	28.4 µM
O=S(=O)([O-])C(F)(F)F.OCc1ccnc(-c2cc(CO)ccn2)c1.[Ru+2].c1cc[cH-]c1.c1ccc(P(c2ccccc2)c2ccccc2)cc1	HEK293	MTT		48 h		IC50	6.7 µM
N.N.[Cl][Pt][Cl]	SK-MEL-28	resazurin			dark	EC50	3.12 µM
Cc1ccc2c(CNCC3(N4CCCC4)COC3)c[nH]c2c1	T98G		30 µM	48 h		viability	98.5%
CNCCN(C)C(=O)Oc1c(Cl)c(C)nc(C)c1-c1ccc(Oc2ccc(OC(F)(F)F)cc2)cc1	HEK293					IC50	> 10 µM
Cc1cccc(-n2ncc(Cl)c(Cl)c2=O)c1	NCI-H1975	resazurin		96 h		IC50	0.14 µM
CCCCCCCSc1ccc(CC(C)NCC(O)c2cccc(Cl)c2)cc1 (stereo not drawn)	HEK293					IC50	> 10 µM
N.N.[Cl][Pt][Cl]	NCI-H1975	MTT		72 h		IC50	6 µM
Cc1cccc2[nH]cc(CNCC3(N4CCCC4)COC3)c12	T98G		30 µM	48 h		viability	60.1%
Cc1c(C)c2c(c(C)c1O)CC[C@](C)(C(=O)NC1CCC(CN3CCC(c4c[nH]c5ccccc45)CC3)CC1)O2 (stereo partly drawn)	HEK293					IC50	> 10 µM
